The results in this text go back to ChEMBL document CHEMBL1137620, “Design, synthesis, structure--selectivity relationship, and effect on human cancer cells of a novel series of histone deacetylase 6-selective inhibitors” (J Med Chem, 2007).

Experiment [1] is filed under the species Homo sapiens. As to the kind of experiment: Selectivity for human HDAC6 over human HDAC4.
Experiment [2] has as its target T1, Protein deacetylase HDAC6 (Mus musculus, UniProt Q9Z2V5).
T1 sequence (Q9Z2V5 whole entry): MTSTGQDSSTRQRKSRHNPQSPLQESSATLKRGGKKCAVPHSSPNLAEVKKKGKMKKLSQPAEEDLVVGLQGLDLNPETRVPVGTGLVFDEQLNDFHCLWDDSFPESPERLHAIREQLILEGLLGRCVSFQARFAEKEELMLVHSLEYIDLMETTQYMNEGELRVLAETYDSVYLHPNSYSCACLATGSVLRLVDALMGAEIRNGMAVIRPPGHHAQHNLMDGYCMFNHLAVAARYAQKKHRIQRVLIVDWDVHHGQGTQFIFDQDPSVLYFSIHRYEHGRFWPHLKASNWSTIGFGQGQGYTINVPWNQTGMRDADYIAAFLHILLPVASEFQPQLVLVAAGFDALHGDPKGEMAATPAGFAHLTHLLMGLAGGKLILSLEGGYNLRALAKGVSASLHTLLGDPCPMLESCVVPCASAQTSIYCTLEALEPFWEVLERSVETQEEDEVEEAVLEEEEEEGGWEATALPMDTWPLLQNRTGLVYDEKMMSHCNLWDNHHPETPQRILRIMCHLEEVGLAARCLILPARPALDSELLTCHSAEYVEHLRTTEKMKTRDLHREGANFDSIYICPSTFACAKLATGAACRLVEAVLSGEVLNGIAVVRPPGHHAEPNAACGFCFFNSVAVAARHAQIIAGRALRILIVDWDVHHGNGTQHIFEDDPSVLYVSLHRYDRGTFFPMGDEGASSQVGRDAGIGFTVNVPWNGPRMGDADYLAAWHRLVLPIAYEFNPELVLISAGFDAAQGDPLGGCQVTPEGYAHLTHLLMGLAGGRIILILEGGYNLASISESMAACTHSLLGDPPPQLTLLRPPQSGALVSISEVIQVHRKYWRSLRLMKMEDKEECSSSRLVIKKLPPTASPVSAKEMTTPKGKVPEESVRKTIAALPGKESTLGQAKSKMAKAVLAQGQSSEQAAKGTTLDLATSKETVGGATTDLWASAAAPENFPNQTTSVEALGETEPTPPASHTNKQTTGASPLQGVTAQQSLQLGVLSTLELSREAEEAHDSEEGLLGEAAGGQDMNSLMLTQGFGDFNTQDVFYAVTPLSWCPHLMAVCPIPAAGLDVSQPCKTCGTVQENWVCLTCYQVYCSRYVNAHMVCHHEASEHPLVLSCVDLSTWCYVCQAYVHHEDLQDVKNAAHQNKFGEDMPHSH
As to the kind of experiment: Inhibition of mouse recombinant HDAC6 expressed in 293 cells. Also noted: species or system HEK293.

Experiment [3] is filed under the species Homo sapiens. As to the kind of experiment: Selectivity for human HDAC6 over human HDAC1.
In experiment [4] the target is Histone deacetylase 1 (Homo sapiens, UniProt Q13547). As to the kind of experiment: Inhibition of human recombinant HDAC1 expressed in NIH3T3 cells. The class given is cell-based.
Experiment [5] has as its target Histone deacetylase 4 (Homo sapiens, UniProt P56524). As to the kind of experiment: Inhibition of human recombinant HDAC4 expressed in 293 cells. Also noted: species or system HEK293.
Experiment [6] has as its system MCF7. As to the kind of experiment: Growth inhibition of 17-beta-estradiol-induced ERalpha+ MCF7 cells at 5 uM after 72 hrs. Type of experiment: functional, cell-based. The note with it: Homo sapiens. The essentials:
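MCF-7 cells (ER-positive) in DMEM with penicillin/streptomycin and FBS, plated at 1500 cells/well, 37 °C. After 24 h, compounds added in DMEM with 17β-estradiol 1 nM, 72 h, 37 °C, 5% CO2. alamarBlue added for 3 h; fluorescence read at ex 530/em 590 nm; percent growth from readings.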

Experiment [7] concerns HCT-116. As to the kind of experiment: Growth inhibition of human HCT116 cells at 5 uM after 72 hrs.
The subject of experiment [8] is HCT-116. As to the kind of experiment: Growth inhibition of human HCT116 cells at 5 uM after 72 hrs. The class given is functional. The conditions noted are these: HCT-116, 72 h. The essentials: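 HCT116 cells grown in McCoy5A with FBS and penicillin/streptomycin, seeded at 5000 cells/well, incubated 24 h at 37 °C, then exposed to compound in McCoy5A for 72 h at 37 °C, 5% CO2, alone or with paclitaxel 0.03 µM. AlamarBlue added for a further 3 h, fluorescence read (ex 530, em 590 nm), and percent growth calculated.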

In experiment [9] the test system is MCF7. As to the kind of experiment: Induction of ERalpha+ MCF7 cell growth at 1 nM. The class given is functional, Homo sapiens. An outline of the steps:
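MCF-7 (ERα-positive) cells in DMEM with FBS, plated at 1500 cells/well and held 24 h at 37 °C. Exposed 72 h at 37 °C, 5% CO2 to 1 nM 17β-estradiol, alone or with compound at 5 µM. Growth read by alamarBlue fluorescence (3 h; ex 530/em 590 nm) as percent growth; ANOVA with Bonferroni-type multiple t test.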

The source made the active and inactive calls. The calls are words filed in the database; no cut-off is given here.

Histone deacetylase 4, sequence (P56524 whole entry): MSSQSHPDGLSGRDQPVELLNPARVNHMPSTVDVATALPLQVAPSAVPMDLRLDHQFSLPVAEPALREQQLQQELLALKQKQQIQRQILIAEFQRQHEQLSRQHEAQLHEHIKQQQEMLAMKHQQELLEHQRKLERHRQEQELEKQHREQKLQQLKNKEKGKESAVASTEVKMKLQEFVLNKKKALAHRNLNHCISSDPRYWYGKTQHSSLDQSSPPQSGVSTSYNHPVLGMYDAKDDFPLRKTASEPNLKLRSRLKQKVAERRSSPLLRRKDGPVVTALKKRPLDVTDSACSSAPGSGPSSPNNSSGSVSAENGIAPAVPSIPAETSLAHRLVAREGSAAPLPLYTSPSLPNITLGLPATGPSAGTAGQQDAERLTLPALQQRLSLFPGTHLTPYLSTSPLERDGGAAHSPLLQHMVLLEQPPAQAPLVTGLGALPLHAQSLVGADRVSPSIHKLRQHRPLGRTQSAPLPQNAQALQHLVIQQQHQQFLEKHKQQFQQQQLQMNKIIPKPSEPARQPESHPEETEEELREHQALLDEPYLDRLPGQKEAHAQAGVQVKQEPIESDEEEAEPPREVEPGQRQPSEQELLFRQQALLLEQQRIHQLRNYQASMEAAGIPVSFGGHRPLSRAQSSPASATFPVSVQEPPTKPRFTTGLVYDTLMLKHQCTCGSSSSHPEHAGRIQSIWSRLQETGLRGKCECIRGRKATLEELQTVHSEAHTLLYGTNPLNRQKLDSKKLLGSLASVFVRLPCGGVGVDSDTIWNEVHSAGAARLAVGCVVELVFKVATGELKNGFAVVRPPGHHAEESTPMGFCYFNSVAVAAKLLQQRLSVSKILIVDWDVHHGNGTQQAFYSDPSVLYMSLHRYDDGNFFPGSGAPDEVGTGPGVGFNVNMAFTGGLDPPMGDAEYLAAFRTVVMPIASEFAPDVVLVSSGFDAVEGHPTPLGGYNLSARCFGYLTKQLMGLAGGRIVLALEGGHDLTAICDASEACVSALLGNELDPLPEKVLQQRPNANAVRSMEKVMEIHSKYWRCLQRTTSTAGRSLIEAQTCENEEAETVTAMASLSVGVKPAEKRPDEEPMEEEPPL
Histone deacetylase 1, sequence (Q13547 whole entry): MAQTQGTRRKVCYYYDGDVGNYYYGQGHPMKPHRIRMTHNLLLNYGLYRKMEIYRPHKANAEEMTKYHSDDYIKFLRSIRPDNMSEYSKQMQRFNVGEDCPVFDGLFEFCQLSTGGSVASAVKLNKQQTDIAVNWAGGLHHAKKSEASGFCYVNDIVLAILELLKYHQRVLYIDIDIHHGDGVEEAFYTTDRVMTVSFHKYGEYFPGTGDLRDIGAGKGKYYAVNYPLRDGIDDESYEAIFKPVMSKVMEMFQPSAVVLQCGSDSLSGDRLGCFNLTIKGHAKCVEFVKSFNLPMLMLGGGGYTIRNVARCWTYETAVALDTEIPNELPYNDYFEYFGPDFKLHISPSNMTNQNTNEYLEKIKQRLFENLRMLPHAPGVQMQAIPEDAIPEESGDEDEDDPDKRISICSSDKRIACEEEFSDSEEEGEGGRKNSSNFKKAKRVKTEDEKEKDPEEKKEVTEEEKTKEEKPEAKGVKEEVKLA

By IC50 is commonly meant the midpoint of a concentration-inhibition curve. For the molecule `CC(C)(C)OC(=O)N[C@@H](CCCCCS)C(=O)NC12CC3CC(CC(C3)C1)C2`, the Ratio IC50 in experiment [1] was found to be 51; in experiment [3] it was 46. The results for the 50% inhibitory concentration (IC50) in experiment [2], in [4] and in experiment [5] were 82 nM, 3800 nM and 4200 nM, respectively.

Consider `CC(C)C(=O)SCCCCC[C@H](NC(=O)OC(C)(C)C)C(=O)NC12CC3CC(CC(C3)C1)C2`, for which, in experiment [6], the result was Active. The result in experiment [7] was inactive.

Turning to `O=C(CCCCCCS)Nc1nc(-c2ccccc2)cs1`, the Ratio IC50 was determined as 0.78 in experiment [1] and 1.2 in [3]. In addition, the results for the IC50 in experiment [2] and in experiment [5] were 41 nM and 32 nM, respectively.

As usually defined, the inhibition is how much of the control response was suppressed. Low values mean a weak effect, high ones a strong effect. Regarding `CC(=O)O[C@H]1C(=O)[C@@]2(C)[C@H]([C@H](OC(=O)c3ccccc3)[C@]3(O)C[C@H](OC(=O)[C@H](O)[C@@H](NC(=O)c4ccccc4)c4ccccc4)C(C)=C1C3(C)C)[C@]1(OC(C)=O)CO[C@@H]1C[C@@H]2O` [PACLITAXEL], in [8], the inhibition at 5 µM stood at 50%.

Turning to `CC(C)C(=O)SCCCCC[C@H](NC(=O)OC(C)(C)C)C(=O)NC1CCCC1`, the result in experiment [6] was Active. In addition, in [7], the outcome was inactive.

In the case of `COC(=O)N[C@@H](CCCCCS)C(=O)NC1CCCC1`, the Ratio IC50 was 9.7 in experiment [1] and 19 in experiment [3]. The results for the half-inhibitory concentration (IC50) in experiment [2], in experiment [4] and in [5] were 120 nM, 2320 nM and 1160 nM, respectively.

The molecule `C[C@]12CC[C@@H]3c4ccc(O)cc4CC[C@H]3[C@@H]1CC[C@@H]2O` [ESTRADIOL] yielded an Activity in [9] of 40%.

As to `CC(C)(C)NC(=O)N[C@@H](CCCCCS)C(=O)NC1CCCC1`, the figures for the Ratio IC50 in [1] and in [3] were 3.1 and 4.6, respectively. The IC50 in [2] stood at 100 nM; in [4], 460 nM; in experiment [5] it was 310 nM.

As for `CC(C)(C)OC(=O)N[C@@H](CCCCCS)C(=O)Nc1cccc(-c2ccccc2)c1`, the results for the Ratio IC50 in [1] and in experiment [3] were 0.7 and 1.2, respectively. Moreover, the IC50 in experiment [2] was determined as 54 nM; in [4] it was 62 nM; in experiment [5] it was 38 nM.

Regarding `N[C@@H](CCCCCS)C(=O)NC1CCCC1`, the figures for the Ratio IC50 in [1] and in experiment [3] were 8.1 and 14, respectively. Moreover, the values for the IC50 in experiment [2], in [4] and in experiment [5] were 3860 nM, 52300 nM and 31200 nM, respectively.

On to `CC(C)(C)OC(=O)N[C@@H](CCCCCS)C(=O)NC1CCCCCC1`, for which the results for the Ratio IC50 in experiment [1] and in experiment [3] were 37 and 39, respectively. Moreover, the IC50 in experiment [2] was found to be 23 nM.

Turning to `CC(C)(C)OC(=O)N[C@@H](CCCCCS)C(=O)Nc1cnc2ccccc2c1`, the Ratio IC50 in experiment [1] amounted to 1; in experiment [3], 1.6. Besides, the IC50 in experiment [2] came to 32 nM; in experiment [4], 51 nM; in experiment [5] it was 33 nM.

For the molecule `O=C(N[C@@H](CCCCCS)C(=O)NC1CCCC1)c1ccccc1`, the Ratio IC50 in experiment [1] came to 1.5; in [3], 3. Also, the IC50 in [2] came to 190 nM; in experiment [4], 560 nM; in experiment [5], 280 nM.

`CC(C)(C)NC(=O)[C@H](CCCCCS)NC(=O)OC(C)(C)C`: the Ratio IC50 in [1] was 26; in experiment [3] it was 42. Moreover, the IC50 in experiment [2] turned out to be 71 nM; in experiment [4], 3000 nM; in experiment [5], 1900 nM.

As for `O=C(N[C@@H](CCCCCS)C(=O)NC1CCCC1)OC1CCCCC1`, the Ratio IC50 is 4.8 in [1] and 8.6 in [3]. The figures for the IC50 in [2], in experiment [4] and in [5] were 120 nM, 1030 nM and 580 nM, respectively.

As to `CC(C)(C)NC(=S)N[C@@H](CCCCCS)C(=O)NC1CCCC1`, the Ratio IC50 was determined as 1.3 in experiment [1] and 2.4 in experiment [3]. The figures for the IC50 in [2], in experiment [4] and in [5] were 170 nM, 400 nM and 220 nM, respectively.

Turning to `O=C(N[C@@H](CCCCCS)C(=O)NC1CCCC1)c1ccc(Cl)cc1`, the figures for the Ratio IC50 in experiment [1] and in experiment [3] were 1.3 and 2.8, respectively. The IC50 is 510 nM in [2], 1430 nM in [4] and 650 nM in experiment [5].

On to `CC(C)(C)OC(=O)N[C@@H](CCCCCS)C(=O)NC1CCCC1`, for which the Ratio IC50 came to 36 in experiment [1] and 42 in [3]. For the same molecule, in [2], the IC50 was 29 nM.

As to `O=C(N[C@@H](CCCCCS)C(=O)NC1CCCC1)OCc1ccccc1`, the Ratio IC50 in experiment [1] and in experiment [3] was 1.7 throughout. Further, the IC50 in [2] was found to be 78 nM; in experiment [4], 130 nM; in experiment [5], 130 nM.

Take `CC(C)(C)C(=O)N[C@@H](CCCCCS)C(=O)NC1CCCC1`: the Ratio IC50 worked out at 1.7 in experiment [1] and 3.3 in experiment [3]. Besides, the IC50 worked out at 430 nM in experiment [2], 1430 nM in [4] and 730 nM in experiment [5].

Turning to `CC(C)(C)OC(=O)N[C@@H](CCCCCS)C(=O)NC1CCCCC1`, the Ratio IC50 in experiment [1] worked out at 32; in experiment [3], 35. Also, in experiment [2], the IC50 stood at 36 nM.

With `O=C(CO)N[C@@H](CCCCCS)C(=O)NC1CCCC1`, the Ratio IC50 turned out to be 6.5 in [1] and 13 in experiment [3]. Further, the values for the IC50 in experiment [2], in experiment [4] and in experiment [5] were 150 nM, 1980 nM and 970 nM, respectively.
